This is an account of results in PMC11341692 (Nature Communications, 2024).

The subject of this experiment is NET formation in human peripheral blood neutrophils. The experiment can be described thus: MPO-ANCA-IC-induced NET formation in primed human peripheral blood neutrophils. The class given is cell-based. To be noted: for MPO-ANCA-IC-induced NET formation: avacopan 0.1 and 1 µM. The essentials:
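Neutrophils isolated with Polymorphprep from the blood of healthy volunteers (n = 3). Cells were pretreated 15 min with an NE inhibitor (0, 50, 500 µM) or a C5aR inhibitor (0, 0.1, 1 µM), then primed with 5 ng/ml TNF-α or 100 ng/ml C5a for 15 min at 37 °C. They were seeded on MPO-ANCA-IC-coated chambers at 5 × 10^5/well for 3–4 h at 37 °C, then PFA-fixed and stained for CD15, Cit-H3 and DAPI. DAPI-positive DNA area per neutrophil was taken from three random images per well.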

Each structure is given as a SMILES string.

On to `CC(C)(C)C(=O)Oc1ccc(S(=O)(=O)Nc2ccccc2C(=O)NCC(=O)O)cc1` [Sivelestat], for which the “DAPI-positive DNA area per neutrophil” value (TNF-α + MPO-ANCA-IC, sivelestat 0, 50, and 500 µM) was “reduced by sivelestat dose-dependently and significantly”. Moreover, where the note is “TNF-α + MPO-ANCA-IC, sivelestat 500 µM”, the “Neutrophil swelling (fold change)” value is recorded as “significantly suppressed”.

Regarding `Cc1ccc(NC(=O)[C@H]2CCCN(C(=O)c3c(C)cccc3F)[C@H]2c2ccc(NC3CCCC3)cc2)cc1C(F)(F)F` [Avacopan, avacopan], the “MPO-ANCA-IC-induced NET formation” value was “suppressed” (C5a-primed neutrophils) and “but not in TNF-α-primed neutrophils” (TNF-α-primed neutrophils).
